Experimental findings from PubChem BioAssay are described below.

SMILES strings stand for the structures. Values without a mark were called inactive. Inconclusive results are not listed. Calls of active or inactive are those of the source.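 The calls were made as follows, unless noted: active = viability increase at or above a cutoff of the median across tested compounds plus 3 SD (cut at about 8.5% in these data, passing the limit was not always enough); inconclusive = some gains above the cutoff, reason not given; inactive = the rest.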

Assay [1] in a line: OD615 S. cerevisiae growth inhibition, permissive medium, pilot counter-assay, permissive growth control for S. cerevisiae lifespan shortening project (AID 705;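 active = growth inhibition above 25% in both replicates, a cutoff set 3 SD above the mean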). The conditions noted are these: OD615, 24 h, at 10 µM, stronger effect = higher value. A digest of the protocol: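 System: S. cerevisiae with engineered DeaD lifespan system / Measured by: absorbance (optical density) at 615 nm / Read-out: reduction in yeast growth (OD615) / Times: 4 h cell pre-growth, 24 h exposure at 30 °C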

Assay [2] in a line: Restrictive medium S. cerevisiae growth inhibition, OD615, pilot screen of yeast lifespan reduction project, restrictive growth control (AID 706;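 active = growth inhibition above a set limit, 3 SD over mean compound inhibition, in both replicates, cut at about 43% in these data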;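 also: modified DeaD lifespan yeast strain shifted to restrictive glucose medium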). The following applies: OD615, 48 h, at 10 µM, stronger effect = higher value. The method in brief:
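System: Engineered S. cerevisiae DeaD strain | Buffer or medium: Glucose-based CSMM-D restrictive medium | Schedule: 4 h pre-incubation, 48 h exposure at 30 °C | Technique: Optical density at 615 nm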

Assay [3] is described as follows: viability gain of MRP-1-high H69AR cells under doxorubicin, pilot screen, MRP-1 activator project, CellTiter-Glo, duplicate (AID 807).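 Also: compound pretreatment 18-22 h then 72 h combined with doxorubicin; 0% = doxorubicin alone and 100% = vehicle without doxorubicin.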 The conditions noted are these: H69AR viability with doxorubicin, CellTiter-Glo luminescence; at 10 µM; stronger effect = higher value.
A short description of assay [4]: growth suppression of beta-catenin knockout HCT116, pilot screen, human colon tumor cells (AID 823;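 active = cell viability at or below a set limit in both duplicate runs, the limit being the all-compound median minus 4 SD, cut at about 23% in these data, passing the limit was not always enough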;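 also: 0% = wells killed by 20 µM Hyamine and 100% = untreated DMSO cell wells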). The following applies: CellTiter-Glo, 60 h, at 10 µM, stronger effect = lower value.
A short description of assay [5]: growth suppression of PTEN-deleted HCT116, pilot screen, cell-based, HCT116 clonal line, CellTiter-Glo (AID 824;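 active = viability at or below 27.92% in each of two runs, the all-compound median minus 4 SD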;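 also: 0% = 20 µM Hyamine control and 100% = vehicle cell control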). The following applies: 60 h, at 10 µM, stronger effect = lower value.
A short description of assay [6]: inhibitors of the yeast RAM network, pilot screen, dse1pr::URA3 reporter, 5-FOA selection (AID 869;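 active = inhibition over a set limit, the all-compound mean plus 3 SD, in both replicate runs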;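 also: 0% = DMSO wells with no growth and 100% = 10 µM 1-NA-PP1 with full growth; RAM network block rescues cells from 5-FOA so hits raise OD615 growth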). The following applies: S. cerevisiae dse1pr::URA3 5-FOA growth, OD615, 2 d; at 10 µM; stronger effect = higher value; strain carries analog-sensitive mutant Cbk1 kinase.
A short description of assay [7]: RAM signaling pathway blockade in yeast – S. cerevisiae, Pdr1DBD-CYC8 efflux-inhibited sensitized strain, primary screen (AID 1298;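 active = RAM network inhibition above 8.4% in each of two replicates, 3 SD over the compound average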;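 also: 0% = DMSO untreated cells without growth and 100% = 10 µM 1-NA-PP1 full growth; higher means more yeast growth rescued from 5-FOA killing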). The following applies: S. cerevisiae cbk1-as DSE1-URA3 strain, 5-FOA growth OD615, 2 d; at 50 µM; stronger effect = higher value.

Turning to `O=C(NCCN1C(=O)C2C3C=CC(C3)C2C1=O)Nc1ccc(Br)cc1` (stereo unspecified), the growth inhibition in assay [1] was -9%; in assay [2], 9.2%. Also, in assay [3], the viability increase is -1.13%. The figures for the viability in assay [4] and in assay [5] were 103% and 88.3%, respectively. Further, the inhibition in assay [6] was 0.81%. Further, in assay [7], the RAM network inhibition is 0.1%.
For `Cc1nnc(NC(=O)CSc2nnc(CNC(=O)c3ccccc3)n2-c2ccccc2)s1`, the growth inhibition was -5% in assay [1] and -0.57% in assay [2]. For the same compound, the viability increase in assay [3] was 0%. Moreover, the viability was 96.1% in assay [4] and 96.5% in assay [5]. For the same compound, the inhibition in assay [6] was 3%. For the same compound, in assay [7], the RAM network inhibition is 3.59%.
`COc1cccc(C(=O)NCC(c2cccnc2)N2CCN(c3ccccc3OC)CC2)c1` (stereo unspecified): the growth inhibition in assay [1] is 1.37%; in assay [2] it was -13.1%. In addition, the viability increase in assay [3] is -2.58%. For the same compound, the viability was 84.3% in assay [4] and 78% in assay [5]. In assay [6], the inhibition is 1.87%. Moreover, the RAM network inhibition in assay [7] was 1.46%.
On to `Nc1nc(SCC(=O)NCCCO)nc2sc3c(c12)CCC3`, for which the results for the growth inhibition in assay [1] and in assay [2] were -8.84% and -4.31%, respectively. Further, the viability increase in assay [3] is -1.44%. For the same compound, the figures for the viability in assay [4] and in assay [5] were 96.1% and 94%, respectively. Further, the inhibition in assay [6] is 1.44%. Moreover, the RAM network inhibition in assay [7] was 0.31%.
On to `CCN1CCN(C(=O)CS(=O)(=O)Cc2nc(-c3ccc(C)cc3)oc2C)CC1`, for which the growth inhibition in assay [1] was -5.05%; in assay [2], 3.62%. In addition, the viability increase in assay [3] was -0.17%. In addition, the viability was 85.2% in assay [4] and 87.8% in assay [5]. The inhibition in assay [6] is 0.805%. In addition, the RAM network inhibition in assay [7] is 2.7%.
In the case of `Cc1cccc(OCC(=O)Nc2ccc3c(c2)OCO3)c1C`, the values for the growth inhibition in assay [1] and in assay [2] were -5.98% and -2.99%, respectively. Moreover, the viability increase in assay [3] was -0.26%. Moreover, the viability in assay [4] and in assay [5] was 103% in each case. For the same compound, the inhibition in assay [6] was 1.77%. The RAM network inhibition in assay [7] was 7.79%.
Take `O=C(c1ccc(S(=O)(=O)N2CCCC2)cc1)N1CCCc2ccccc21`: the growth inhibition in assay [1] is -17.6%; in assay [2], -13.7%. Besides, the viability increase in assay [3] is -4.87%. Moreover, the figures for the viability in assay [4] and in assay [5] were 95.1% and 92.4%, respectively. Also, the inhibition in assay [6] is 0.11%. Moreover, the RAM network inhibition in assay [7] is 1.2%.
On to `CS(=O)(=O)c1ccc2nc(NC(=O)C3CCCCC3)sc2c1`, for which the figures for the growth inhibition in assay [1] and in assay [2] were -0.52% and -7.79%, respectively. Also, in assay [3], the viability increase was -7.36%. Also, the figures for the viability in assay [4] and in assay [5] were 72.2% and 77.3%, respectively. In addition, the inhibition in assay [6] was 0.96%. In assay [7], the RAM network inhibition is 0.41%.
As to `COc1ccccc1NC(=O)CCNC(=O)Cn1ccc2ccccc2c1=O`, the growth inhibition in assay [1] is -12.7%; in assay [2], -11.8%. Moreover, the viability increase in assay [3] was -1.84%. The results for the viability in assay [4] and in assay [5] were 96.6% and 93.3%, respectively. Further, the inhibition in assay [6] was 0.74%. In assay [7], the RAM network inhibition was 3.6%.
Turning to `CC(Nc1ncnc2nc[nH]c12)c1ccccc1` (stereo unspecified), the growth inhibition was -8.48% in assay [1] and 10.5% in assay [2]. Further, in assay [3], the viability increase was -1.31%. For the same compound, the viability was 95.3% in assay [4] and 88.9% in assay [5]. The inhibition in assay [6] was 0.985%. The RAM network inhibition in assay [7] was 4.02%.
For the compound `CCn1c(=NC(=O)CN2C(=O)CCC2=O)sc2c(C)cc(C)cc21`, the growth inhibition in assay [1] is -13.1%; in assay [2], -2.35%. Also, the viability increase in assay [3] was -4.23%. Further, the values for the viability in assay [4] and in assay [5] were 92.2% and 91.2%, respectively. Also, in assay [6], the inhibition was 0.505%. The RAM network inhibition in assay [7] is 6.51%.
For `CCc1ccc(NC(=O)c2cnc3n(c2=O)CCS3)cc1`, the growth inhibition is -1.06% in assay [1] and 0.895% in assay [2]. Further, in assay [3], the viability increase is -2.9%. The viability in assay [4] is 95.2%; in assay [5], 85.9%. Besides, the inhibition in assay [6] was 2.82%. In addition, the RAM network inhibition in assay [7] was 0.15%.
With `COc1ccc(CCN2CC(C#N)=C3c4cc(OC)c(OC)cc4CCN3C2)cc1OC`, the growth inhibition in assay [1] was -2.16%; in assay [2], 3.84%. In assay [3], the viability increase is -4.7%. Moreover, the viability is 99.5% in assay [4] and 95.4% in assay [5]. Besides, the inhibition in assay [6] is -0.455%. In addition, the RAM network inhibition in assay [7] is -0.37%.
As to `O=C(O)CCSc1nnc(-c2ccccc2)n1-c1ccccc1`, the growth inhibition in assay [1] was 4.3%; in assay [2], 50.6% (active). The viability increase in assay [3] is 0.8%. Moreover, the viability was 94.4% in assay [4] and 98.3% in assay [5]. The inhibition in assay [6] is 1.48%. Also, the RAM network inhibition in assay [7] was 0.72%.
For `CCCn1c(NCc2ccc(N(C)C)cc2)nc2ccccc21`, the growth inhibition was -11.6% in assay [1] and -8.42% in assay [2]. Further, the viability increase in assay [3] is -1.82%. Also, the viability was 70.8% in assay [4] and 70.9% in assay [5]. Moreover, the inhibition in assay [6] is 0.405%. Further, the RAM network inhibition in assay [7] was 5.4%.
Take `CC1CN(S(=O)(=O)c2ccc(C(=O)Nc3sc4c(c3C(N)=O)CCN(C)C4)cc2)CC(C)O1` (stereo unspecified): the growth inhibition in assay [1] was -6.76%; in assay [2], -7.93%. Moreover, in assay [3], the viability increase is -0.69%. Besides, the viability in assay [4] was 91.9%; in assay [5], 97.7%. Also, the inhibition in assay [6] was 1.35%. For the same compound, the RAM network inhibition in assay [7] was 5.2%.
In the case of `S=c1nc(-c2ccccc2)n(CCCn2ccnc2)c2c1CCCC2`, the growth inhibition was -6.46% in assay [1] and -0.21% in assay [2]. Also, the viability increase in assay [3] is 0.85%. Besides, the values for the viability in assay [4] and in assay [5] were 102% and 95.6%, respectively. Further, the inhibition in assay [6] was 2.03%. Besides, in assay [7], the RAM network inhibition is -0.69%.
With `Cc1ccc(-c2nc(CS(=O)(=O)CC(=O)NCCCN3CCN(C)CC3)c(C)o2)cc1`, the growth inhibition in assay [1] is -9.1%; in assay [2], -15.2%. Besides, the viability increase in assay [3] is 0.53%. Further, the viability in assay [4] is 89.4%; in assay [5], 94.7%. In addition, the inhibition in assay [6] is 1.34%. Moreover, the RAM network inhibition in assay [7] is -0.16%.
